Data published in ChEMBL document CHEMBL1142364, “Investigation of the alkenyldiarylmethane non-nucleoside reverse transcriptase inhibitors as potential cAMP phosphodiesterase-4B2 inhibitors” (Bioorg Med Chem Lett, 2008).
Calls of active or inactive are those of the source. The calls are words filed in the database; no cut-off is given here.

Columns and labels:
[1] = system: Human immunodeficiency virus 1; assay: Antiviral activity against HIV1 RF in CEM-SS cells assessed as inhibition of virus-induced cytopathic effect by XTT assay; type: functional, organism-based; conditions: Human immunodeficiency virus 1, RF
Method in brief: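 CEM-SS cells infected with HIV-1 RF; XTT cytoprotection read-out; EC50 is the concentration that inhibits 50% of viral cytopathic effect.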

[2] = target: Human immunodeficiency virus type 1 reverse transcriptase (Human immunodeficiency virus 1, UniProt Q72547); assay: Inhibition of HIV1 reverse transcriptase
Method in brief: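 Recombinant HIV-1 RT, p66/51 heterodimer; polymerase activity measured with poly(rC).oligo(dG) as template primer.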

[3] = Cytotoxicity against human CEM-SS cells; type: cell-based
Method in brief: (§1)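 Mock-infected CEM-SS or MT-4 cells run alongside the antiviral cultures; CC50 is the concentration causing death of 50% of the cells.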

[4] = target: 3',5'-cyclic-AMP phosphodiesterase 4B (Homo sapiens) (UniProt Q07343); assay: Inhibition of PDE4B2 expressed in COS7 cells assessed as cAMP hydrolysis at 100 uM; type: cell-based; conditions: COS-7
[5] = system: Human immunodeficiency virus 2; assay: Antiviral activity against HIV2 ROD in MT4 cells assessed as inhibition of virus-induced cytopathic effect by MTT assay; type: functional, organism-based
Method in brief: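 MT-4 cells infected with HIV-2 ROD; protection from cytopathic effect read by MTT assay; EC50 is the concentration blocking 50% of virus-induced cell killing.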

[6] = Cytotoxicity against human MT4 cells; type: cell-based; method in brief: as §1
[7] = system: Human immunodeficiency virus 1; assay: Antiviral activity against HIV1 3B in MT4 cells assessed as inhibition of virus-induced cytopathic effect by MTT assay; type: functional, organism-based; conditions: Human immunodeficiency virus 1, 3B
Method in brief: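 Cytoprotection in MT-4 cells infected with HIV-1 IIIB, read by MTT assay; EC50 taken as the concentration giving 50% inhibition of viral cytopathic effect.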

3',5'-cyclic-AMP phosphodiesterase 4B (Homo sapiens), sequence (Q07343 whole entry): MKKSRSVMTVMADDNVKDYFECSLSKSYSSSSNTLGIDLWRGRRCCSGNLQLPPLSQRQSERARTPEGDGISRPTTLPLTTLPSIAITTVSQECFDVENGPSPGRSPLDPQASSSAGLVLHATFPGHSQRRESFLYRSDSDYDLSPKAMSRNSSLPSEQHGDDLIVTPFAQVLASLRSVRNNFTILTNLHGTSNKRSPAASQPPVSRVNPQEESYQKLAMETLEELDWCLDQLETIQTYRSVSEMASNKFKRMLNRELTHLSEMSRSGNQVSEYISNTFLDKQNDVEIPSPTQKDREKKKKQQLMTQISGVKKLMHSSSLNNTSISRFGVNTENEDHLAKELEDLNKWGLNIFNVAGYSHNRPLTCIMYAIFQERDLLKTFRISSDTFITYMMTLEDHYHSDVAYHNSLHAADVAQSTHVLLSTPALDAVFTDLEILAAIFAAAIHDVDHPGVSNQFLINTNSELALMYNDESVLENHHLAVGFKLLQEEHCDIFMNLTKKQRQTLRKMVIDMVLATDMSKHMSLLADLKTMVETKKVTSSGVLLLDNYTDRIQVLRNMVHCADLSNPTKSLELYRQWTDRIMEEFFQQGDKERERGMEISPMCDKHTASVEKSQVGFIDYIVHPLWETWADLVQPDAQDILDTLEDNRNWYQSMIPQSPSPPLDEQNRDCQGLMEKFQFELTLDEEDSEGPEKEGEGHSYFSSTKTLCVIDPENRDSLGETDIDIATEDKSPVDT

Row | Structure (SMILES) | EC50 [1] | IC50 [2] | CC50 [3] | inhibition [4] | EC50 ([5]; Human immunodeficiency virus 2, ROD) | CC50 [6] | Activity [4] | Activity [5] | EC50 [7]
1 | COC(=O)c1cc(C(=CCCCSC)c2cc(Cl)c(OC)c(C(=O)OC)c2)cc(Cl)c1OC | 5.3 µM | > 100 µM | > 20 µM | 20% | – | – | – | – | –
2 | COC(=O)c1cc(C(=CCCCc2ccccc2)c2cc(Br)c(OC)c(C(=O)OC)c2)cc(Br)c1OC | – | > 100 µM | > 200 µM | – | 21 µM | > 198 µM | inactive | – | –
3 | COC(=O)CCC/C=C(\c1cc(C)c(OC)c(C(=O)OC)c1)c1cc(C)c2oc(=O)n(C)c2c1 | 0.03 µM | – | – | 72% | – | – | – | inactive | 0.09 µM
4 | CCCCCC=C(c1cc(Cl)c(OC)c(C(=O)OC)c1)c1cc(Cl)c(OC)c(C(=O)OC)c1 | 16 µM | – | > 29 µM | – | – | – | inactive | – | –
5 | COC(=O)CCCC=C(c1cc(C)c2oc(=O)n(C)c2c1)c1cc(C)c2oc(=O)n(C)c2c1 | 0.62 µM | 0.5 µM | 31 µM | 71% | – | 33 µM | – | inactive | 0.22 µM
6 | COC(=O)CCCC=C(c1cc(Br)c(OC)c(C(=O)OC)c1)c1cc(Br)c(OC)c(C(=O)OC)c1 | 0.001 µM | – | – | 40% | – | – | – | inactive | –
7 | COc1ccc(C2CNC(=O)C2)cc1OC1CCCC1 (stereo not drawn) | – | – | – | 100% | – | – | – | – | –
8 | Cc1ccnc2c1NC(=O)c1cccnc1N2C1CC1 | – | – | – | – | – | – | – | inactive | –
